Diaphorase inh – diaphorase inhibition or chemical oxidation counter-screen. hit rate 0.69% among 190,000. inhibition, % at 20 µM. AID 1217. diaphorase resazurin-to-resorufin fluorescence, NADH, 16 min; bacterial (C. kluyveri) enzyme, not human;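 active = primary screen inhibition at 20 µM above a set limit, cut at about 50% in these data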;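 note: plate controls were DMSO with full reaction for no effect and wells lacking NADH for full effect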
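Detection: fluorescence of resorufin formed from resazurin, Ex 544/Em 590 nm; test system: Clostridium kluyveri diaphorase enzyme; amount: 0.14 U/mL diaphorase, enzyme working solution; times: 16-min room-temperature incubation before reading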
G6PDH counter – inhibits Leuconostoc G6PDH, flagging false hits in G6PDH-based assays; Purified L. mesenteroides G6PDH, diaphorase/resazurin coupled fluorescence, 45 min; inhibition, % at 5 µM; hit rate 0.12% among 200,000; AID 1020; in the data active = inhibition above about 50%
PMI act – phosphomannose isomerase (human) activation; AID 1214; P34949; purified human PMI, coupled resazurin fluorescence, 20 min; active compounds read high; 1 = vehicle control, 0 substrate-free wells; activation factor at 20 µM; hit rate 0.005% among 190,000;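 active = activation factor of 2 or more at 20 µM, relative to plate controls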
Target sequence (P34949 whole entry, looked up): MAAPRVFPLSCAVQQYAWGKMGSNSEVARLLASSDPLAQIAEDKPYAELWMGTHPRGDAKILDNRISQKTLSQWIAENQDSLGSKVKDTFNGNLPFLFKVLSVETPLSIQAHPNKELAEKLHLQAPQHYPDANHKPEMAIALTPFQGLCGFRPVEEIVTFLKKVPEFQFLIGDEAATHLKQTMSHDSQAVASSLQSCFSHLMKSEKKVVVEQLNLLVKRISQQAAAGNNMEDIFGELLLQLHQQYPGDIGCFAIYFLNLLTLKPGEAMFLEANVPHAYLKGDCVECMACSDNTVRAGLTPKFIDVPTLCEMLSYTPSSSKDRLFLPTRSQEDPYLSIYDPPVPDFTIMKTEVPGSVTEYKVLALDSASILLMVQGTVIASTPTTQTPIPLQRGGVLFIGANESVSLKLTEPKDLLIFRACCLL
PMI act hi M6P – activators of human phosphomannose isomerase at near-saturating mannose 6-phosphate. activation factor at 20 µM. P34949. AID 1216. coupled PMI enzyme assay, resazurin fluorescence, 20 min; active compounds read high; 1 = untreated enzyme, 0 = substrate-free blank. hit rate 0.34% among 190,000;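 active = activation factor of 2 or more at 20 µM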
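Test system: human phosphomannose isomerase with PGI, G6PDH, diaphorase coupling enzymes; amount: 15 ng/mL PMI; incubation: enzyme reaction with compound 20 min at room temperature; technique: resorufin fluorescence (Ex 544/Em 590 nm) from resazurin via diaphorase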
Diaphorase act – activates diaphorase or chemically reduces, flagging diaphorase assay artifacts. activation factor at 20 µM. AID 1229. Diaphorase/resazurin coupled assay, resorufin fluorescence, 16 min; active compounds read high; 1 = vehicle wells, 0 = NADH-free wells. hit rate 0.005% among 190,000;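 active = diaphorase activity raised at least twofold by the compound at 20 µM; inactive = activation factor below 2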
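Test system: Clostridium kluyveri diaphorase, purified enzyme; input: enzyme 0.07 U/mL final; buffer or medium: 50 mM HEPES pH 7.4 with 4.542 mM MgCl2, 0.005% Tween 20; also added: 0.114 mM NADH and 0.1 mM resazurin, final amounts; schedule: 16 min enzyme reaction, ambient temperature; technique: fluorescence of resorufin, 544 nm excitation, 590 nm emission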
Starred values were filed as active, the others as inactive; . = no result given. Only some compounds are listed: those with a hit (about 1.1% of all), similar ones and a draw of the others.

SMILES	Diaphorase inh	G6PDH counter	PMI act	PMI act hi M6P	Diaphorase act
Cc1ccccc1NC(=O)CN1C(=O)S/C(=C\c2ccc(-c3cc(C(=O)O)ccc3C)o2)C1=O	67*	10	1.4	1.3	0.3
Oc1ccc(CN2CCc3ccccc3C2)c2cccnc12	48	-25	0.6	0.5	0.5
CC(C)C(C(=O)Nc1ccc(S(N)(=O)=O)cc1)N1C(=O)c2ccccc2C1=O (stereo unspecified)	-6	1	1.1	1	1.1
O=C(CCc1nnc(CCCc2ccccc2)o1)NCCc1ccccc1	5	4	1	1	1
CC(=O)n1cc([C@H]2C=C(C(=O)NCc3ccccc3)O[C@@H](OCc3ccc(CO)cc3)C2)c2ccccc21	44	17	1.1	0.7	0.6
Cc1ccc(-c2nc3c(c(=O)c4ccccc4n3C)c(=O)n2-c2ccccc2)cc1	53*	-6	1	1	0.5
COc1ccc(CCNC(=O)COC(=O)c2ccc(N3CCCC3=O)cc2)cc1OC	7	-3	1	1	0.9
O=C(O)c1ccc(Nc2nc(-c3cc4ccccc4oc3=O)cs2)cc1O	88*	2	0.9	0.7	0.1
Cc1ccc(N)c2c1OCCC2=O	57*	10	0.6	0.4	0.4
CCCC[n+]1c(C)sc2ccc(C)cc21	66*	13	0.4	0.9	0.3
Cc1ccc(S(=O)(=O)NNC(=O)c2cccs2)c(C)c1	8	0	1.1	1.1	0.9
CCCc1[nH]n(-c2ccc(F)cc2)c(=O)c1C=Nc1ccc(C)cc1	13	3	0.9	1	0.9
CCc1cc(CNC(=O)CCc2nnc(CCCc3ccccc3)o2)on1	2	-6	1	1	1
CN(C)c1cc(N/N=C\c2ccccc2)nc(N(C)C)n1	52*	54*	0.4	0.4	0.5
CN(C)c1ccc(/C=C/c2ccc3c4ccccc4ccc3[n+]2-c2ccccc2)cc1	68*	-13	1.1	0.9	0.3
COc1ccccc1CN1CCNC(=O)C1CC(=O)NCc1cn(C)nc1C (stereo unspecified)	.	20	.	.	.
COc1ccc(S(=O)(=O)N2CCCCC2)cc1NC(=O)c1ccc2c(c1)OCO2	8	1	1	1.1	0.9
CCn1c(C)c(C(C)=O)c(N2CCN(c3cccc(Cl)c3)CC2)nc1=S	33	15	1.4	1.9	0.7
O=C(NNC(=S)NC(=O)c1cccs1)c1cccnc1	57*	-2	1	1	0.4
CCCCCCCCCCCCCCCCn1cc[n+](C)c1	-225	1	1.1	1.1	3.2*
NC(=O)C1CCN(C(=O)CN2CCCc3ccccc32)CC1	6	-9	1.5	2*	0.9
COc1ccc(S(=O)(=O)N(C)CC(=O)Nc2ccc(C)cc2)cc1OC	65*	6	0.9	0.9	0.3
Cc1ccc(NC(=O)c2ccc(Br)o2)cc1S(=O)(=O)N(C)C	0	7	1.2	1.2	1
Cc1cccc(C(=O)OCc2cncs2)c1	-2	10	0.9	0.8	1
NNC(=O)/C(=C\c1ccc(Br)cc1)NC(=O)c1cccs1	26	3	0.9	1	0.7
SMILES	Diaphorase inh	G6PDH counter	PMI act	PMI act hi M6P	Diaphorase act
CC1CCN(C(=O)c2cc3ccccc3c(=O)o2)CC1	8	1	1	1	0.9
O=C(Cc1nc2ccccc2[nH]1)c1ccc(Br)cc1	-2	2	1.2	1	1
O=C(NC1CC1)c1ccc(-n2cccc2)cc1	8	3	1	1.1	0.9
O=C(NS(=O)(=O)Oc1cccc(Cl)c1Cl)OC[C@@H]1CCCN2CCCCC12 (stereo partly specified)	22	2	1	1	0.8
CNc1ccc(Br)cc(C(=O)/C=C/c2cccc(Cl)c2Cl)c1=O	68*	31	0.8	0.8	0.3
CCN(CC)S(=O)(=O)c1ccc(NC(=O)C2c3ccccc3Oc3ccccc32)cc1	19	8	0.8	0.9	0.8
CC(=O)c1c(N2CCN(c3cccc(Cl)c3)CC2)nc(=S)n(-c2ccccc2)c1C	61*	-4	0.9	0.9	0.4
CSCc1cc(N2CCOCC2)nc(SCc2ccc(Cl)c(Cl)c2)n1	25	10	1.2	2*	0.7
N#Cc1c(-c2ccco2)cc(-c2cccnc2)nc1N	52*	11	0.8	0.6	0.5
O=C(Nc1cccc(N=Cc2cc(Cl)cc(Br)c2O)c1)c1ccco1	40	9	0.9	0.6	0.6
COc1cc(OC)cc(OCC(O)Cn2ccnc2)c1 (stereo unspecified)	7	11	1.1	1	0.9
O=C(CSc1ncnc2sc3c(c12)CCCCC3)NCc1ccco1	13	3	1	1.1	0.9
CC(=O)Nc1cc(OC(C)=O)c2nonc2c1OC(C)=O	76*	59*	0.2	0.2	0.2
C=CCn1c2ccccc2c2nnc(SCCCn3c(=O)[nH]c4ccccc43)nc21	57*	-26	0.8	0.8	0.4
N#Cc1c(N)nc2c(c1-c1ccccc1)CCC2	14	10	0.9	0.8	0.9
COc1cc(NC(=O)c2ccc3c(c2)OCO3)c2ncccc2c1	3	3	1	1	1
O=C(CSc1ccc(-c2ccco2)nn1)c1cccc([N+](=O)[O-])c1	63*	5	1.1	1.2	0.4
O=C(NCCc1nnc2ccc(NCc3ccccc3Cl)nn12)c1ccccc1	3	12	1.4	1.4	1
Cc1cc2nc3c(=O)[nH]c(=O)[nH]c3nc2c([N+](=O)[O-])c1N	65*	30	0.9	0.5	0.3
N#C/C(=C\c1ccc(OCC(N)=O)cc1)S(=O)(=O)c1ccccc1	13	0	1	0.9	0.9
Brc1ccc(-c2nn3c(-c4ccco4)nnc3s2)o1	33	7	1.1	2*	0.7
COc1ccccc1NC1=C(N2CCCCC2)C(=O)c2ccccc2C1=O	30	33	1.2	1	0.7
COc1ccc2c(c1)-c1nc(/N=C/c3ccccc3O)sc1CC2	54*	-6	0.3	0.2	0.5
Cc1cccc(-n2nc(C)c3c(C(=O)O)cc(-c4cccs4)nc32)c1	52*	5	1	1	0.5
C/C(=N\NC(=O)c1cccc(N/N=C(\C)c2ccncc2)c1)c1ccncc1	2	-14	1.7	2.5*	1
